Here are results for 9 compounds from ChEMBL document CHEMBL2021780, “Antineoplastic agents. 548. Synthesis of iodo- and diiodocombstatin phosphate prodrugs” (J Nat Prod, 2012).

≈ marks a conversion by molar mass, not a printed value.

One data set has as its system SF-268. The data set is described as follows: Growth inhibition of human SF268 cells after 48 hrs by sulforhodamine B assay. The format is functional. The note with it: SF-268, 48 h. The method, boiled down: (§1)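 NCI sulforhodamine B assay. Cells were seeded in 5% FBS/RPMI-1640 and incubated 24 h. Serial compound dilutions were then added for 48 h. Cells were fixed with trichloroacetic acid, stained with SRB and read by microplate reader. GI50 is the concentration giving 50% reduction in net protein increase, calculated from optical density data.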

For another data set, the system named is BXPC-3. The data set can be described thus: Growth inhibition of human BxPC3 cells after 48 hrs by sulforhodamine B assay. The data set is classed as functional. The following applies: BXPC-3, 48 h. The method, boiled down: as §1
A general note: Sulforhodamine B stains cellular protein and so reports cell mass.

The next data set has as its system DU-145. The data set is described as follows: Growth inhibition of human DU145 cells after 48 hrs by sulforhodamine B assay. The data set is classed as functional. The note with it: DU-145, 48 h. In short, it runs like this: as §1
A short description of data set [1]: Solubility of the compound in water. The data set is classed as physicochemical. In short, it runs like this:
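Solubility expressed as amount dissolving in 1 mL H₂O at 25 °C.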

For the next data set, the system named is NCI-H460. The data set is described as follows: Growth inhibition of human NCI-H460 cells after 48 hrs by sulforhodamine B assay. The format is functional. The following applies: NCI-H460, 48 h. The method, boiled down: as §1
The test system of a further data set is Neisseria gonorrhoeae. The data set can be described thus: Antibacterial activity against Neisseria gonorrhoeae ATCC 49226 by broth microdilution method. The data set is classed as functional. In short, it runs like this: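 Broth microdilution followed NCCLS standard methods. Compounds were reconstituted in sterile DMSO and diluted in the appropriate medium immediately before testing. MIC was taken as the lowest concentration giving no visible growth (optically clear). Assays were repeated on separate days.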
For orientation: Broth dilution looks for growth in wells or tubes with falling amounts of substance.

The subject of the next data set is P388. The data set is described as follows: Growth inhibition of mouse P388 cells after 48 hrs by Z1 Beckman/Coulter particle counter analysis. The format is functional. The following applies: P388, 48 h, read-out: ED50 (the source's name). The method, boiled down:
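Mouse P388 leukemia cells were incubated 24 h in 10% horse serum/Fisher medium, then exposed 48 h to serial compound dilutions. ED50 was calculated from cell counts on a Coulter Z1 particle counter.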

A further data set concerns MCF7. The data set is described as follows: Growth inhibition of human MCF7 cells after 48 hrs by sulforhodamine B assay. The data set is classed as functional. The following applies: MCF7, 48 h. In short, it runs like this: as §1
For the next data set, the system named is KM-20L2. The data set is described as follows: Growth inhibition of human KM20L2 cells after 48 hrs by sulforhodamine B assay. The note with it: KM-20L2, 48 h. The format is functional. The method, boiled down:
as §1

Data set [2] is described as follows: Inhibition of purified tubulin assembly after 20 mins. In short, it runs like this: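 Purified tubulin at 10 μM in 0.8 M monosodium glutamate (pH 6.6), 0.4 mM GTP and 4% (v/v) DMSO, with varying compound concentrations. Extent of assembly was measured after 20 min at 30 °C.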

Take `COc1ccc(/C=C\c2cc(I)c(OC)c(I)c2)cc1OP(=O)([O-])[O-].[Li+].[Li+]`: the GI50 in the data set with SF-268 is 0.05 µg/mL; in the data set with BXPC-3, 0.37 µg/mL; with DU-145 it was 0.032 µg/mL; with NCI-H460, 0.05 µg/mL. The solubility entry in data set [1] (buffer) is listed as “>= 4 mg/ml”. The MIC with Neisseria gonorrhoeae was under 0.5 µg/mL. Besides, the EC50 with P388 was 0.021 µg/mL.
As for `COc1ccc(/C=C\c2cc(I)c(OC)c(OC)c2)cc1OP(=O)([O-])[O-].[Li+].[Li+]`, the GI50 in the data set on SF-268 worked out at 0.004 µg/mL; in the data set on BXPC-3, 0.49 µg/mL; with DU-145, 0.0043 µg/mL; in the data set on MCF7, 0.0038 µg/mL; in the data set with NCI-H460, 0.0039 µg/mL. Moreover, the solubility result in data set [1] (buffer) is “>= 2.4 mg/ml”. Moreover, in the data set with P388, the EC50 came to 0.017 µg/mL.
In the case of `COC(=O)[C@@H](N)Cc1c[nH]c2ccccc12.COC(=O)[C@@H](N)Cc1c[nH]c2ccccc12.COc1ccc(/C=C\c2cc(I)c(OC)c(OC)c2)cc1OP(=O)(O)O`, the GI50 was 0.0097 µg/mL with SF-268; 0.26 µg/mL in the data set on BXPC-3; 0.003 µg/mL in the data set with DU-145; 0.035 µg/mL with MCF7; 0.0034 µg/mL with NCI-H460; 0.59 µg/mL in the data set with KM-20L2. Also, it took 4 µg/mL to inhibit growth with Neisseria gonorrhoeae (MIC). For the same compound, in the data set on P388, the EC50 was determined as 0.0022 µg/mL.
In the case of `COc1ccc(/C=C/c2cc(I)c(OC)c(OC)c2)cc1O` [DIIODOCOMBSTATIN], the GI50 worked out at 0.55 µg/mL (≈ 1.33 µM) with SF-268; 2.7 µg/mL (≈ 6.55 µM) in the data set on BXPC-3; 0.27 µg/mL (≈ 0.655 µM) with DU-145; 0.18 µg/mL (≈ 0.437 µM) with MCF7; 0.21 µg/mL (≈ 0.509 µM) with NCI-H460; 1.7 µg/mL (≈ 4.12 µM) in the data set with KM-20L2. Moreover, in the data set on P388, the EC50 was 0.189 µg/mL (≈ 0.458 µM).
Consider `COC(=O)[C@@H](N)Cc1c[nH]c2ccccc12.COC(=O)[C@@H](N)Cc1c[nH]c2ccccc12.COc1ccc(/C=C\c2cc(I)c(OC)c(I)c2)cc1OP(=O)(O)O`, for which the GI50 is 0.086 µg/mL in the data set on SF-268; 0.37 µg/mL in the data set on BXPC-3; 0.026 µg/mL with DU-145; 0.22 µg/mL in the data set with MCF7; 0.033 µg/mL with NCI-H460; over 1 µg/mL in the data set on KM-20L2. The compound further displayed an MIC with Neisseria gonorrhoeae of under 0.5 µg/mL. The EC50 with P388 is 0.017 µg/mL.
In the case of `COC(=O)CN.COC(=O)CN.COc1ccc(/C=C\c2cc(I)c(OC)c(OC)c2)cc1OP(=O)(O)O`, the GI50 in the data set with SF-268 came out at 0.0033 µg/mL; with BXPC-3, 0.16 µg/mL; with DU-145, 0.0021 µg/mL; in the data set on MCF7, 0.0044 µg/mL; in the data set with NCI-H460, 0.0031 µg/mL; with KM-20L2, 0.32 µg/mL. Moreover, the solubility in [1] (water, read-out: solubility) is at least 2000 µg/mL. For the same compound, the EC50 in the data set with P388 stood at 0.0026 µg/mL.
For the compound `COc1ccc(/C=C\c2cc(F)c(OC)c(OC)c2)cc1O` [FLUORCOMBSTATIN], the GI50 was 0.0016 µg/mL (≈ 0.00526 µM) with SF-268; 0.0019 µg/mL (≈ 0.00624 µM) with DU-145; 0.0027 µg/mL (≈ 0.00887 µM) in the data set on MCF7; 0.0032 µg/mL (≈ 0.0105 µM) in the data set with NCI-H460; over 1 µg/mL in the data set with KM-20L2. The EC50 in the data set with P388 was 0.002 µg/mL (≈ 0.00657 µM).
As to `COc1ccc(/C=C\c2cc(OC)c(OC)c(OC)c2)cc1OP(=O)([O-])[O-].[Na+].[Na+]` [FOSBRETABULIN DISODIUM], the GI50 in the data set with SF-268 worked out at 0.036 µg/mL; in the data set on BXPC-3 it was 0.23 µg/mL; in the data set with DU-145, 0.0072 µg/mL; with NCI-H460, 0.029 µg/mL; in the data set on KM-20L2 it was 0.034 µg/mL. The compound also returned an IC50 in [2] of over 40 µM. Further, the EC50 in the data set with P388 was determined as 0.0004 µg/mL.
Turning to `C1CCNCC1.C1CCNCC1.COc1ccc(/C=C\c2cc(I)c(OC)c(OC)c2)cc1OP(=O)(O)O`, the GI50 stood at 0.0044 µg/mL in the data set on SF-268; 0.32 µg/mL with BXPC-3; 0.0029 µg/mL in the data set with DU-145; 0.0065 µg/mL with MCF7; 0.0036 µg/mL with NCI-H460; 0.51 µg/mL with KM-20L2. For the same compound, in data set [1] (water, read-out: solubility), the solubility was at least 4000 µg/mL. In addition, the EC50 in the data set with P388 came to 0.0026 µg/mL.

As a reminder, the GI50 is the concentration that inhibits growth by half. A higher GI50 goes with lower sensitivity of the cells. The solubility is how much of the substance goes into solution per volume. In general, MIC refers to the lowest concentration found to suppress growth. Low values mean inhibition by little substance, high ones a need for much substance. The IC50 is the midpoint of a concentration-inhibition curve. Higher therefore signals weaker potency in that assay.
